The text below walks through data of the RNAGym collection of RNA variant scans (doi:10.1126/science.aae0568).

Fewer inactive variants are shown than the library holds.

B1: tRNA (parent)
chain: GUUCCGUUGGCGUAAUGGUAACGCGUCUCCCUCCUAAGGAGAAGACUGCGGGUUCGAGUCCCGUACGGAACG

In this data set the parent is B1. Put plainly: yeast fitness relative to wild type (ratio to wild type); higher = fitter; tRNA-Arg(CCU), competitive growth, 37 C, YPD. In a few lines: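 Gene amplicons from the start population and from each of six end populations were read by 100-nucleotide paired-end sequencing. Those end populations came from pooled Saccharomyces cerevisiae strains carrying tRNA-Arg(CCU) gene variants at the native locus, competed in YPD at 37°C for 24 hours. Fitness relative to wild type was worked out from changes in genotype frequencies. Genotypes needed ≥ 100 starting reads, and estimates < 0.5 were set to 0.5.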
Take U8C A21U C27U G38C C61G: the yeast fitness is 0.553.

Take U8C A15C C34U A37G A40U: the yeast fitness is at most 0.5.

On to U8A C34U A65U, for which the yeast fitness was at most 0.5.

Take U8C A40C A65C G68C: the yeast fitness was at most 0.5.

As for U8A G44A, the yeast fitness came out at 0.644.

With U8A G44C, the yeast fitness stood at 0.788.

Consider U8A G18A U47G U54A, for which the yeast fitness was at most 0.5.

As for U8A U28G, the yeast fitness was 0.661.

Take U8C C27G C30G C46U C49G: the yeast fitness is at most 0.5.

For U8C A15C A20U, the yeast fitness was 0.544.

U8A G9A C24G A69G: the yeast fitness is at most 0.5.

Consider U8A G10C C34U C61U U64G, for which the yeast fitness was at most 0.5.

U8C A20U C30G A37G G44A: the yeast fitness was at most 0.5.

For U8C A37C G51A, the yeast fitness was at most 0.5.

For U8A U19C C31A U35G A43G U47C G52U G67A, the yeast fitness was at most 0.5.

Consider U8C C11G A15C A70C, for which the yeast fitness is at most 0.5.

With U8C C24G C27U C55A, the yeast fitness was at most 0.5.

As to U8A G12A A14C G67U, the yeast fitness came to 0.65.

As for U8C C22A C46A A65U, the yeast fitness is at most 0.5.

Consider U8C A21G C33U A36G A43U A65U A70G, for which the yeast fitness was at most 0.5.

For U8C A36G G44A C46U, the yeast fitness was 0.674.

Regarding U8C A14G A70U, the yeast fitness was 0.59.

On to U8A C27G A42U, for which the yeast fitness is at most 0.5.

Regarding U8C A43G A70C, the yeast fitness amounted to 0.74.

As to U8C A15G G38C U64A G68A A69C, the yeast fitness is at most 0.5.

Consider U8A C31U U59A, for which the yeast fitness was at most 0.5.

As to U8C A36G A70C, the yeast fitness came to 0.644.

Take U8A C27A U47C: the yeast fitness is 0.558.

With U8A U28A C33A A36U, the yeast fitness was 0.541.

On to U8C C27G A57C A70U, for which the yeast fitness was at most 0.5.

As to U8A G18C C24A U26A U32C, the yeast fitness is at most 0.5.

U8A U16A G23A C34U G39A G58C: the yeast fitness came out at 0.559.

As for U8A G18A C27U C31A, the yeast fitness was at most 0.5.

Turning to U8A C29U C30G, the yeast fitness was at most 0.5.

As for U8A U13A C29G A45C G68C A69G, the yeast fitness is at most 0.5.

Turning to U8C C24G G50A, the yeast fitness is at most 0.5.

For the variant U8A C30U A42G A57C, the yeast fitness is at most 0.5.

In the case of U8A G44A C60U G67C, the yeast fitness came out at 0.576.

On to U8A C46A U54C, for which the yeast fitness turned out to be 0.666.

With U8A C27A, the yeast fitness turned out to be 0.625.

Turning to U8C C22A A36C G63C G67A, the yeast fitness is at most 0.5.

For U8A C33U, the yeast fitness is at most 0.5.

Turning to U8C C11U G58U C61A, the yeast fitness was at most 0.5.

U8C A42U U53A: the yeast fitness is at most 0.5.

Turning to U8C C27G G44A, the yeast fitness was at most 0.5.

In the case of U8A U32C G44C C62U, the yeast fitness was at most 0.5.

For the variant U8A U26G U35C G63A A70G, the yeast fitness is at most 0.5.

As to U8C C22A C33G G39C C46U, the yeast fitness was at most 0.5.

Regarding U8A G12C G17A C29U G38A G44C G50A, the yeast fitness is at most 0.5.

Take U8A U19C A21C G39C C61U: the yeast fitness is at most 0.5.

Consider U8C A20C G38A U53A, for which the yeast fitness is at most 0.5.

As to U8A G56A G67C, the yeast fitness was at most 0.5.

U8A G23C G56A: the yeast fitness was found to be 0.539.

Turning to U8C A43C C49G A57G, the yeast fitness was at most 0.5.

In the case of U8A G18C U19C A20C A36G U64A G67C, the yeast fitness is at most 0.5.

For U8A C29U G51C A57G, the yeast fitness is at most 0.5.

As to U8A U19G C22U, the yeast fitness was at most 0.5.

On to U8C C22A G39A U47A, for which the yeast fitness was at most 0.5.

Consider U8A C24G U26A G50A, for which the yeast fitness was at most 0.5.

As for U8C C22G A37G C60A A70G, the yeast fitness was at most 0.5.

As to U8A G10C G12C C34G C61G, the yeast fitness was at most 0.5.

As to U8A U28C C33A, the yeast fitness is at most 0.5.

Take U8A G39C A43G: the yeast fitness came to 0.605.

On to U8C A14G A20U C30G A37G G44A, for which the yeast fitness was at most 0.5.

For U8C A14U A42C G52A G56C, the yeast fitness was at most 0.5.

As to U8C A15G G25A C49U A65U, the yeast fitness was at most 0.5.

As for U8A C27U A42G, the yeast fitness was at most 0.5.

As to U8A C24U A40U A42C A65C A69C, the yeast fitness was at most 0.5.

With U8A G23A C30G A65U, the yeast fitness was 0.55.

For U8C C11U C31U, the yeast fitness stood at 0.576.

With U8A G18A C30G U32A U35G G67A, the yeast fitness was at most 0.5.

With U8C C27G A42C C62G, the yeast fitness is at most 0.5.

In the case of U8C A14C A43G, the yeast fitness was at most 0.5.

Take U8A U28C U47A: the yeast fitness is at most 0.5.

Regarding U8C A21C C30U G52A, the yeast fitness is at most 0.5.

Turning to U8A G18A C30A U32A U35G G56A C60A C62G C66A, the yeast fitness was at most 0.5.

Regarding U8A C27A C49U A69U, the yeast fitness was at most 0.5.

Turning to U8C C11A A42G A43U C46U C62U, the yeast fitness was at most 0.5.

For the variant U8C A21U G56C G63A U64C G67C, the yeast fitness is at most 0.5.

Take U8A G41C C62U A65U: the yeast fitness is at most 0.5.

On to U8A U13A A15U C46G A69U, for which the yeast fitness is at most 0.5.

Consider U8A U26G C29A C46U G58A, for which the yeast fitness is at most 0.5.

For U8C A43G, the yeast fitness turned out to be 0.93.

Consider U8C A43U, for which the yeast fitness was found to be 1.03.

Consider U8C A36C, for which the yeast fitness came to 0.577.

Consider U8A U28A C33A A36U A57G, for which the yeast fitness was at most 0.5.

Turning to U8A C30G C62U G67C, the yeast fitness came to 0.546.

Consider U8A G9C A15G U54A, for which the yeast fitness was at most 0.5.

Take U8C A45C A69U: the yeast fitness turned out to be 0.765.

Consider U8C C11A A43U G48C C60G, for which the yeast fitness was at most 0.5.

With U8A U28A C31G A65U A69C, the yeast fitness was at most 0.5.

Take U8A C29U G51C C55U: the yeast fitness stood at 0.526.

With U8A G18A C30A U32A U35G C55U G67A, the yeast fitness was at most 0.5.

Regarding U8C A15G G50A, the yeast fitness came to 0.674.

In the case of U8A C61A G67A, the yeast fitness is 0.528.

On to U8A C33A A40G, for which the yeast fitness was at most 0.5.

With U8A C33A A40C, the yeast fitness is at most 0.5.

For U8A U32A G52A G56C, the yeast fitness is at most 0.5.

Regarding U8A C33U C66A, the yeast fitness is at most 0.5.

On to U8A C24A U28C, for which the yeast fitness is at most 0.5.

U8C A21U C34A A40C: the yeast fitness was 0.627.

For U8A G10C G12C C34G G67U, the yeast fitness is at most 0.5.

U8A G9C A57C: the yeast fitness is 0.701.

Take U8C A15C A45C C62G: the yeast fitness turned out to be 0.535.

Consider U8C A40G A43C A69U, for which the yeast fitness was at most 0.5.

For U8A U35G, the yeast fitness is at most 0.5.

For U8A G23A U32G C60U U64G A69C, the yeast fitness was at most 0.5.

Take U8A U59A C66G A70C: the yeast fitness is at most 0.5.

Regarding U8A C60G G67A, the yeast fitness was at most 0.5.

On to U8A G38A G48C G67A, for which the yeast fitness came out at 0.69.

On to U8C C27G A57C, for which the yeast fitness amounted to 0.586.

As to U8C A15C G63A, the yeast fitness was at most 0.5.

As for U8C C11A G25C U28A A40U, the yeast fitness was at most 0.5.

As for U8C A20C G56A C61U, the yeast fitness is 0.532.

In the case of U8A U64A A65C G68A, the yeast fitness is at most 0.5.

Turning to U8A G18A G52A U59A G67C, the yeast fitness is at most 0.5.

As for U8A C31G A65U, the yeast fitness was at most 0.5.

Turning to U8C C24U, the yeast fitness was 0.945.

U8C C24G: the yeast fitness is 0.576.

With U8A C24A G52C, the yeast fitness is at most 0.5.

Take U8A C24U U28C A40C: the yeast fitness was at most 0.5.

As to U8A G9A A21C, the yeast fitness was at most 0.5.

In the case of U8A G10A G38C, the yeast fitness was at most 0.5.

For the variant U8A G48C A70G, the yeast fitness was at most 0.5.

Regarding U8C A14G C24G C31U C55A, the yeast fitness was at most 0.5.

As for U8A C34U A43U U59C, the yeast fitness was 0.619.

In the case of U8A U16A C27G C31A U59C C61U, the yeast fitness is at most 0.5.

As for U8A G18A C30G A40C U47C, the yeast fitness is at most 0.5.

For U8C A42U A43G, the yeast fitness turned out to be 0.507.

With U8C A21G, the yeast fitness stood at 1.03.

On to U8A C24U, for which the yeast fitness was 0.834.

With U8A G44C C66U, the yeast fitness was at most 0.5.

Consider U8A C24U A40U A42G A45U, for which the yeast fitness is at most 0.5.

On to U8A C29G A40G A70G, for which the yeast fitness was at most 0.5.

Consider U8A G10A U13C A14U C27G U47C C62A, for which the yeast fitness is at most 0.5.

With U8C C11U A15C A21G C24G U28A, the yeast fitness is at most 0.5.

U8A C31U G58A C61G C66U: the yeast fitness is at most 0.5.

As to U8A C30U G58C, the yeast fitness was at most 0.5.

Regarding U8C C24G G38C, the yeast fitness was at most 0.5.

As to U8C C24A C46G G52C U59A, the yeast fitness was at most 0.5.

On to U8A G10A G67C A69U, for which the yeast fitness was at most 0.5.

As to U8A G12A C62A, the yeast fitness turned out to be 0.53.

For U8C C22G C49U G63A U64C, the yeast fitness was at most 0.5.

Consider U8C A21U C27G C29U U32C, for which the yeast fitness is at most 0.5.

Consider U8A U35A G44C A45U, for which the yeast fitness worked out at 0.64.

For the variant U8A C29G A65G C66G, the yeast fitness was 0.57.

With U8C A42G, the yeast fitness is 0.995.

U8C A40U: the yeast fitness is 0.903.

As for U8C A40G, the yeast fitness was 0.877.

For the variant U8C A40C, the yeast fitness is 1.02.

Take U8A C34U C61A: the yeast fitness is at most 0.5.

In the case of U8C A42G C61U, the yeast fitness came to 0.526.

For the variant U8A G12A A20C, the yeast fitness was at most 0.5.

Turning to U8C A45U, the yeast fitness worked out at 0.923.

Consider U8A G18C C27U C46A G50A C62U, for which the yeast fitness was at most 0.5.

In the case of U8C A15U C33G C62G, the yeast fitness was at most 0.5.

As for U8C A37G G39C, the yeast fitness is at most 0.5.

As for U8C C11A G25C C29U A65C A70U, the yeast fitness was at most 0.5.

For the variant U8A C46A, the yeast fitness came to 0.657.

Regarding U8A C24A U28C G68U, the yeast fitness turned out to be 0.531.

On to U8A G25A G48C C62A, for which the yeast fitness is at most 0.5.

As to U8A U47A, the yeast fitness turned out to be 0.619.

As for U8A U47C, the yeast fitness amounted to 0.723.

With U8A G23A A36G, the yeast fitness was at most 0.5.

Consider U8A G63A, for which the yeast fitness is 0.597.

Consider U8A U19C A21C G39C, for which the yeast fitness is at most 0.5.

On to U8A G12A A21G C62U, for which the yeast fitness amounted to 0.697.
